Source: ChEMBL document CHEMBL3351380, “Antioxidant and antimicrobial studies on fused-ring pyrazolones and isoxazolones” (Bioorg Med Chem, 2014)
Converted amounts (≈) assume the structure as drawn. The source made the active and inactive calls. The rule behind the calls is not given here.

What was measured:
Escherichia coli [1] = assay: Antimicrobial activity against Escherichia coli ATCC 8739 by agar well diffusion method; format: functional
[2] = Antioxidant activity assessed as DPPH radical scavenging activity after 30 mins by spectrophotometry; format: physicochemical
In short: (§1)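 DPPH (0.51 mM in methanol) was mixed 1:1 by volume with the compound at several concentrations (100, 50, 25 … µg/mL range). Absorbance was read against a control, and % inhibition = (A0−As)/A0 ×100. Readings were taken at 30 min and 3 h, with ascorbic acid as the reference. Triplicate measurements.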

Escherichia coli [3] = assay: Antimicrobial activity against Escherichia coli ATCC 8739 assessed as zone of inhibition at 100 ug/ml by agar well diffusion method; format: functional; conditions: for zone of inhibition at 100 µg/mL: read-out: IZ
In short: (§2)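 For the agar well diffusion screen, samples at 100 µg/mL were made from a stock of 10 mg in 1 mL EtOH diluted 1:1 (v/v) with Mueller-Hinton medium. The zone of inhibition was scored as 5–10 mm poor, 10–15 moderate, 15–20 good and 20–25 very good. Gentamycin and nystatin were the reference drugs. Strains were confirmed at the University of Botswana microbiology laboratory.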

[4] = Antioxidant activity assessed as DPPH radical scavenging activity after 3 hrs by spectrophotometry; format: physicochemical; in short: as §1
Staphylococcus aureus [5] = assay: Antimicrobial activity against Staphylococcus aureus ATCC 25923 by agar well diffusion method; format: functional
Candida albicans [6] = assay: Antifungal activity against Candida albicans assessed as zone of inhibition at 100 ug/ml by agar well diffusion method; format: functional; conditions: for zone of inhibition at 100 µg/mL: read-out: IZ; in short: as §2
Pseudomonas aeruginosa [7] = assay: Antimicrobial activity against Pseudomonas aeruginosa NCIMB 8295 assessed as zone of inhibition at 100 ug/ml by agar well diffusion method; format: functional; conditions: for zone of inhibition at 100 µg/mL: read-out: IZ; in short: as §2
Pseudomonas aeruginosa [8] = assay: Antimicrobial activity against Pseudomonas aeruginosa NCIMB 8295 by agar well diffusion method; format: functional
Staphylococcus aureus [9] = assay: Antimicrobial activity against Staphylococcus aureus ATCC 25923 assessed as zone of inhibition at 100 ug/ml by agar well diffusion method; format: functional; conditions: for zone of inhibition at 100 µg/mL: read-out: IZ; in short: as §2
Bacillus subtilis [10] = assay: Antimicrobial activity against Bacillus subtilis NCIB 3610 assessed as zone of inhibition at 100 ug/ml by agar well diffusion method; format: functional; conditions: for zone of inhibition at 100 µg/mL: subsp. subtilis str. NCIB 3610, read-out: IZ; for Activity: subsp. subtilis str. NCIB 3610; in short: as §2
Bacillus subtilis [11] = assay: Antimicrobial activity against Bacillus subtilis NCIB 3610 by agar well diffusion method; format: functional; conditions: subsp. subtilis str. NCIB 3610
Candida albicans [12] = assay: Antifungal activity against Candida albicans by agar well diffusion method; format: functional
[13] = Metal chelating activity of the compound assessed as formation of iron complex after 20 mins by spectrophotometry; format: physicochemical
In short: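 Fe2+ chelation was measured by disruption of the o-phenanthroline–Fe2+ complex. O-phenanthroline (0.05% in methanol) and FeCl2 (0.1%) were mixed with the sample at various concentrations and held at room temperature for 20 min, then read at 510 nm. EDTA was the standard chelator. % chelation = (Acontrol−Asample)/Acontrol ×100, and IC50 came from plots of % chelation versus concentration. Triplicates.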

| Compound | MIC (Escherichia coli [1]) | IC50 [2] [µg/mL] | Activity (Escherichia coli [3]) | IC50 [4] [µg/mL] | MIC (Staphylococcus aureus [5]) | zone of inhibition at 100 µg/mL (Candida albicans [6]) [mm] | Activity (Pseudomonas aeruginosa [7]) | MIC (Pseudomonas aeruginosa [8]) | Activity (Staphylococcus aureus [9]) | zone of inhibition at 100 µg/mL (Bacillus subtilis [10]) [mm] | MIC (Bacillus subtilis [11]) | MIC (Candida albicans [12]) | IC50 [13] [µg/mL] | Activity (Candida albicans [6]) | Activity (Bacillus subtilis [10]) | zone of inhibition at 100 µg/mL (Escherichia coli [3]) [mm] | zone of inhibition at 100 µg/mL (Pseudomonas aeruginosa [7]) [mm] | zone of inhibition at 100 µg/mL (Staphylococcus aureus [9]) [mm] |
| --- | --- | --- | --- | --- | --- | --- | --- | --- | --- | --- | --- | --- | --- | --- | --- | --- | --- | --- |
| CCOC(=O)C1C(=O)C=C(c2cccs2)CC1c1cccc([N+](=O)[O-])c1 (centres undefined) | inactive | 208.95 (≈ 563 µM) | inactive | 133.66 (≈ 360 µM) | inactive | 8 | inactive | inactive | inactive | 12 | 2.5 µg/mL (≈ 6.73 µM) | 2.5 µg/mL (≈ 6.73 µM) | 1030.56 (≈ 2770 µM) | – | – | – | – | – |
| O=C(O)CN(CCN(CC(=O)O)CC(=O)O)CC(=O)O [EDETIC ACID] | – | – | – | – | – | – | – | – | – | – | – | – | 50.98 (≈ 174 µM) | – | – | – | – | – |
| COc1ccc(C2=CC3=NNC(=O)C3C(c3cccc([N+](=O)[O-])c3)C2)cc1 (centres undefined) | inactive | 86.74 (≈ 239 µM) | inactive | 38.38 (≈ 106 µM) | inactive | – | inactive | inactive | inactive | 11 | 2.5 µg/mL (≈ 6.88 µM) | inactive | 85.58 (≈ 236 µM) | inactive | – | – | – | – |
| GENTAMICIN | < 0.02 µg/mL | – | – | – | < 0.02 µg/mL | – | – | < 0.02 µg/mL | – | – | < 0.02 µg/mL | – | – | – | – | – | – | – |
| COc1ccc(C2=CC3=NOC(=O)C3C(c3cccc([N+](=O)[O-])c3)C2)c(OC)c1 (centres undefined) | inactive | 275 (≈ 697 µM) | inactive | 140.02 (≈ 355 µM) | inactive | – | inactive | inactive | inactive | – | inactive | inactive | 746.04 (≈ 1890 µM) | inactive | inactive | – | – | – |
| CCOC(=O)C1C(=O)C=C(c2ccccc2)CC1c1cccc([N+](=O)[O-])c1 (centres undefined) | inactive | 165.21 (≈ 452 µM) | inactive | 143.6 (≈ 393 µM) | inactive | – | inactive | inactive | inactive | – | inactive | inactive | 1028.57 (≈ 2820 µM) | inactive | inactive | – | – | – |
| O=C1O[C@H]([C@@H](O)CO)C(O)=C1O [ASCORBIC ACID] | – | 37.78 (≈ 215 µM) | – | 25.26 (≈ 143 µM) | – | – | – | – | – | – | – | – | – | – | – | – | – | – |
| O=C(/C=C/c1cccc([N+](=O)[O-])c1)c1ccc(Br)cc1 | – | 170 (≈ 512 µM) | – | 122.8 (≈ 370 µM) | – | – | – | – | – | – | – | – | 202.56 (≈ 610 µM) | – | – | – | – | – |
| O=C(/C=C/c1cccc([N+](=O)[O-])c1)c1cccs1 | – | 112.29 (≈ 433 µM) | – | 90.73 (≈ 350 µM) | – | – | – | – | – | – | – | – | 1029.41 (≈ 3970 µM) | – | – | – | – | – |
| CCOC(=O)C1C(=O)C=C(c2ccc(Br)cc2)CC1c1cccc([N+](=O)[O-])c1 (centres undefined) | inactive | 409.1 (≈ 921 µM) | inactive | 409.1 (≈ 921 µM) | inactive | – | inactive | inactive | inactive | – | inactive | inactive | 1148.57 (≈ 2590 µM) | inactive | inactive | – | – | – |
| COc1ccc(C(=O)/C=C/c2cccc([N+](=O)[O-])c2)cc1 | – | 135.27 (≈ 478 µM) | – | 92.46 (≈ 326 µM) | – | – | – | – | – | – | – | – | 97.32 (≈ 344 µM) | – | – | – | – | – |
| O=C1ON=C2C=C(c3cccs3)CC(c3cccc([N+](=O)[O-])c3)C12 (centres undefined) | 2.5 µg/mL (≈ 7.35 µM) | 309.29 (≈ 909 µM) | – | 197.78 (≈ 581 µM) | 2.5 µg/mL (≈ 7.35 µM) | 15 | – | 2.5 µg/mL (≈ 7.35 µM) | – | 14 | 1.25 µg/mL (≈ 3.67 µM) | 1.25 µg/mL (≈ 3.67 µM) | 675.67 (≈ 1990 µM) | – | – | 13 | 11 | 12 |
| NYSTATIN | – | – | – | – | – | – | – | – | – | – | – | < 0.02 µg/mL | – | – | – | – | – | – |
| O=C1NN=C2C=C(c3cccs3)CC(c3cccc([N+](=O)[O-])c3)C12 (centres undefined) | 2.5 µg/mL (≈ 7.37 µM) | 100.61 (≈ 296 µM) | – | 63.78 (≈ 188 µM) | 2.5 µg/mL (≈ 7.37 µM) | 23 | – | 2.5 µg/mL (≈ 7.37 µM) | – | 22 | 0.313 µg/mL (≈ 0.922 µM) | 0.313 µg/mL (≈ 0.922 µM) | 86.96 (≈ 256 µM) | – | – | 11 | 10 | 9 |
| COc1ccc(C(=O)/C=C/c2cccc([N+](=O)[O-])c2)c(OC)c1 | – | 133.57 (≈ 426 µM) | – | 96.22 (≈ 307 µM) | – | – | – | – | – | – | – | – | 95.13 (≈ 304 µM) | – | – | – | – | – |
| O=C1NN=C2C=C(c3ccccc3)CC(c3cccc([N+](=O)[O-])c3)C12 (centres undefined) | inactive | 98.53 (≈ 296 µM) | inactive | 59.5 (≈ 178 µM) | 2.5 µg/mL (≈ 7.5 µM) | – | inactive | inactive | – | 13 | 2.5 µg/mL (≈ 7.5 µM) | inactive | 93.04 (≈ 279 µM) | inactive | – | – | – | 12 |
| O=C1ON=C2C=C(c3ccc(O)cc3)CC(c3cccc([N+](=O)[O-])c3)C12 (centres undefined) | 2.5 µg/mL (≈ 7.14 µM) | 202.15 (≈ 577 µM) | – | 118.69 (≈ 339 µM) | 2.5 µg/mL (≈ 7.14 µM) | 10 | inactive | inactive | – | – | inactive | 2.5 µg/mL (≈ 7.14 µM) | 360.98 (≈ 1030 µM) | – | inactive | 10 | – | 10 |
| COc1ccc(C2=CC3=NNC(=O)C3C(c3cccc([N+](=O)[O-])c3)C2)c(OC)c1 (centres undefined) | inactive | 88.75 (≈ 226 µM) | inactive | 39.67 (≈ 101 µM) | inactive | – | inactive | inactive | inactive | 9 | 2.5 µg/mL (≈ 6.35 µM) | inactive | 84.39 (≈ 215 µM) | inactive | – | – | – | – |
| CCOC(=O)C1C(=O)C=C(c2ccc(OC)cc2)CC1c1cccc([N+](=O)[O-])c1 (centres undefined) | inactive | 196.5 (≈ 497 µM) | inactive | 98.53 (≈ 249 µM) | inactive | – | inactive | inactive | inactive | – | inactive | inactive | 1028 (≈ 2600 µM) | inactive | inactive | – | – | – |
| O=C(/C=C/c1cccc([N+](=O)[O-])c1)c1ccccc1 | – | 165.21 (≈ 652 µM) | – | 112.5 (≈ 444 µM) | – | – | – | – | – | – | – | – | 104.76 (≈ 414 µM) | – | – | – | – | – |
| O=C(/C=C/c1cccc([N+](=O)[O-])c1)c1ccc(O)cc1 | – | 92.75 (≈ 344 µM) | – | 40.67 (≈ 151 µM) | – | – | – | – | – | – | – | – | 84.09 (≈ 312 µM) | – | – | – | – | – |
